ChEMBL document CHEMBL1955735, “Tea catechins and flavonoids from the leaves of Camellia sinensis inhibit yeast alcohol dehydrogenase” (Bioorg Med Chem, 2012)
Active and inactive are the calls of the source. No cut-off for these calls is given here.

Key:
[1] = Inhibition of Saccharomyces cerevisiae alcohol dehydrogenase measured every 5 mins for 2 hrs by spectrophotometry
How it was run: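 Yeast ADH in a microplate. DMSO sample stocks were serially diluted in 10 mM PBS pH 7.4 and combined with ethanol (25% in PBS) and β-NAD⁺ (1.87 mM in PBS), both as added solutions. The mix was equilibrated 5 min at 24 °C, then ADH (1180 unit/L solution) was added and incubated 2 h at 24 °C. NADH was read at A340 every 5 min. IC50 was the concentration halving NADH versus the PBS control at 2 h. Run in triplicate, with disulfiram as positive control.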

[2] = tested on: Radical scavenging activity; test: Antioxidant activity assessed as DPPH radical scavenging activity after 30 mins by spectrophotometry; type: functional
How it was run: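 Microplate DPPH assay: 30 min incubation at room temperature, then absorbance read at 517 nm. IC50 is the concentration giving a 50% drop in absorbance relative to the DPPH control solution.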

[3] = Inhibition of aldehyde dehydrogenase
[4] = Activation of aldehyde dehydrogenase

Structure (SMILES) | IC50 [1] [µM] | IC50 [2] [µM] | inhibition [3] | Activity [4]
O=c1c(O[C@@H]2O[C@H](CO)[C@@H](O)[C@H](O)[C@H]2O)c(-c2cc(O)c(O)c(O)c2)oc2cc(O)cc(O)c12 | 19.9 | 28 | inactive | inactive
COc1cc(C(=O)O[C@@H]2Cc3c(O)cc(O)cc3O[C@@H]2c2ccc(O)c(O)c2)cc(O)c1O | 44.1 | 10.8 | inactive | inactive
O=C(O[C@@H]1Cc2c(O)cc(O)cc2O[C@@H]1c1ccc(O)cc1)c1cc(O)c(O)c(O)c1 | 44.3 | 2.8 | inactive | inactive
O=C(/C=C\c1ccc(O)cc1)O[C@@H]1Cc2c(O)cc(O)cc2O[C@@H]1c1cc(O)c(O)c(O)c1 | 22.1 | 26.4 | inactive | inactive
C[C@@H]1O[C@@H](OC[C@H]2O[C@@H](Oc3c(-c4ccc(O)c(O)c4)oc4cc(O)cc(O)c4c3=O)[C@H](O)[C@@H](O)[C@@H]2O)[C@H](O)[C@H](O[C@@H]2O[C@H](CO)[C@@H](O)[C@H](O)[C@H]2O)[C@H]1O | 19.7 | 7.7 | inactive | inactive
C[C@@H]1O[C@@H](OC[C@H]2O[C@@H](Oc3c(-c4ccc(O)c(O)c4)oc4cc(O)cc(O)c4c3=O)[C@H](O)[C@@H](O)[C@H]2O)[C@H](O)[C@H](O[C@@H]2O[C@H](CO)[C@@H](O)[C@H](O)[C@H]2O)[C@H]1O | 41 | 30.1 | inactive | inactive
C[C@@H]1O[C@@H](OC[C@H]2O[C@@H](Oc3c(-c4ccc(O)cc4)oc4cc(O)cc(O)c4c3=O)[C@H](O)[C@@H](O)[C@H]2O)[C@H](O)[C@H](O[C@@H]2O[C@H](CO)[C@@H](O)[C@H](O)[C@H]2O)[C@H]1O | 17.6 | > 100 | inactive | inactive
O=C(/C=C/c1ccc(O)cc1)O[C@@H]1Cc2c(O)cc(O)cc2O[C@@H]1c1cc(O)c(O)c(O)c1 | 8 | 43.8 | inactive | inactive
O=c1c(O[C@@H]2O[C@H](CO)[C@H](O)[C@H](O)[C@H]2O)c(-c2cc(O)c(O)c(O)c2)oc2cc(O)cc(O)c12 | 18.2 | 3.5 | inactive | inactive
Cc1c(C)c2c(c(C)c1O)CC[C@@](C)(CCC[C@H](C)CCC[C@H](C)CCCC(C)C)O2 [ALPHA-TOCOPHEROL] | – | 11.4 | – | –
Cn1c(=O)c2c(ncn2C)n(C)c1=O [CAFFEINE] | 197 | > 100 | inactive | inactive
C[C@@H]1O[C@@H](OC[C@H]2O[C@@H](Oc3c(-c4ccc(O)c(O)c4)oc4cc(O)cc(O)c4c3=O)[C@H](OC(=O)/C=C/c3ccc(O)cc3)[C@@H](O[C@@H]3OC[C@H](O)[C@H](O)[C@H]3O)[C@@H]2O)[C@H](O)[C@H](O[C@@H]2O[C@H](CO)[C@@H](O)[C@H](O)[C@H]2O)[C@H]1O [CAMELLIQUERCETISIDE A] | 17.3 | 19.8 | inactive | inactive
C[C@@H]1O[C@@H](OC[C@H]2O[C@@H](Oc3c(-c4ccc(O)c(O)c4)oc4cc(O)cc(O)c4c3=O)[C@H](OC(=O)/C=C/c3ccc(O)cc3)[C@@H](O)[C@@H]2O)[C@H](O)[C@H](O[C@@H]2O[C@H](CO)[C@@H](O)[C@H](O)[C@H]2O)[C@H]1O [CAMELLIQUERCETISIDE B] | 13.7 | 22 | inactive | inactive
C[C@@H]1O[C@@H](OC[C@H]2O[C@@H](Oc3c(-c4ccc(O)c(O)c4)oc4cc(O)cc(O)c4c3=O)[C@H](OC(=O)/C=C/c3ccc(O)cc3)[C@@H](O[C@@H]3OC[C@H](O)[C@H](O)[C@H]3O)[C@@H]2O)[C@H](O)[C@H](O)[C@H]1O [CAMELLIQUERCETISIDE C] | 46.7 | 31.9 | inactive | inactive
C[C@@H]1O[C@@H](OC[C@H]2O[C@@H](Oc3c(-c4ccc(O)c(O)c4)oc4cc(O)cc(O)c4c3=O)[C@H](OC(=O)/C=C/c3ccc(O)cc3)[C@@H](O)[C@@H]2O)[C@H](O)[C@H](O)[C@H]1O [CAMELLIQUERCETISIDE D] | 41.5 | 29.2 | inactive | inactive
Oc1cc(O)c2c(c1)O[C@H](c1ccc(O)c(O)c1)[C@@H](O)C2 [CIANIDANOL] | 21.1 | 4.3 | inactive | inactive
CCN(CC)C(=S)SSC(=S)N(CC)CC [DISULFIRAM] | 248 | – | – | –
O=C(O[C@@H]1Cc2c(O)cc(O)cc2O[C@@H]1c1ccc(O)c(O)c1)c1cc(O)c(O)c(O)c1 [EPICATECHIN GALLATE] | 65.5 | 1.5 | inactive | inactive
Oc1cc(O)c2c(c1)O[C@H](c1cc(O)c(O)c(O)c1)[C@H](O)C2 [EPIGALLOCATECHIN] | 16.5 | 16.2 | inactive | inactive
O=C(O[C@@H]1Cc2c(O)cc(O)cc2O[C@@H]1c1cc(O)c(O)c(O)c1)c1cc(O)c(O)c(O)c1 [EPIGALOCATECHIN GALLATE] | 42.8 | 8.3 | inactive | inactive
C[C@@H]1O[C@@H](OC[C@H]2O[C@@H](Oc3c(-c4ccc(O)cc4)oc4cc(O)cc(O)c4c3=O)[C@H](O)[C@@H](O)[C@@H]2O)[C@H](O)[C@H](O)[C@H]1O [NICOTIFLOROSIDE] | 40.4 | > 100 | inactive | inactive
O=c1c(O[C@@H]2O[C@H](CO)[C@H](O)[C@H](O)[C@H]2O)c(-c2ccc(O)cc2)oc2cc(O)cc(O)c12 [TRIFOLIN] | 70.3 | > 100 | inactive | inactive
